Reference: ChEMBL document CHEMBL4002579, “Isolation and Structure Elucidation by LC-DAD-MS and LC-DAD-SPE-NMR of Cyclopeptide Alkaloids from the Roots of Ziziphus oxyphylla and Evaluation of Their Antiplasmodial Activity” (J Nat Prod, 2016)

Legend:
MRC5 = assay: Cytotoxicity against human MRC5 cells assessed as decrease in cell proliferation/viability after 7 days by MTT assay; format: cell-based; conditions: MRC5, 168 h
Procedure, shortened: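 Human fetal lung fibroblast MRC-5 cells; tested up to a highest concentration of 64.0 μM. Result is the mean and standard deviation of three experiments.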

Plasmodium falciparum [1] = assay: Antiplasmodial activity against chloroquine-resistant Plasmodium falciparum K1 infected in human O+erythrocytes after 72 hrs by lactate dehydrogenase assay; format: functional, cell-based; conditions: K1, 72 h
Plasmodium falciparum [2] = assay: Antiplasmodial activity against multidrug-resistant Plasmodium falciparum K1 assessed as reduction in parasite growth by [3H]-hypoxanthine incorporation assay; format: functional

Compound	IC50 (MRC5) [µM]	IC50 (Plasmodium falciparum [1]) [µM]	IC50 (Plasmodium falciparum [2]) [µM]
CCC(C)[C@@H]1NC(=O)[C@@H]2[C@H](CCN2C(=O)[C@H](Cc2c[nH]c3ccccc23)N(C)C)Oc2ccc(OC)c(c2)/C=C\NC1=O (stereo partly specified)	30.6	3.2	–
O=C1N/C=C\c2ccc(cc2)O[C@@H](c2ccccc2)[C@H](NC(=O)[C@@H]2CCCN2C(=O)/C=C/c2ccccc2)C(=O)N[C@H]1C(O)c1ccccc1 (stereo partly specified)	31.2	7.4	–
CCC(C)[C@@H]1NC(=O)[C@@H]2[C@H](CCN2C(=O)[C@H](Cc2c[nH]c3ccccc23)N(C)C)Oc2ccc(cc2)/C=C\NC1=O (stereo partly specified)	> 64	13.6	7.3
CCC(C)[C@@H]1NC(=O)[C@@H]2[C@H](CCN2C(=O)[C@H](Cc2c[nH]c3ccccc23)N(C)C)Oc2ccc(O)c(c2)/C=C\NC1=O (stereo partly specified)	> 64	7.1	–
CCC(C)[C@@H]1NC(=O)[C@@H]2[C@H](CCN2C(=O)[C@H](C(C)CC)N(C)C)Oc2ccc(cc2)/C=C\NC1=O (stereo partly specified)	> 64	> 32	–
